pPAFAH inh = pPAFAH (human) enzyme inhibition; recombinant pPAFAH, FP-rhodamine probe fluorescence polarization; inhibition, % at 3.39 µM; 1.5% of 330,000 active; Q13093;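 active = inhibition above the mean inhibition across the screen plus 3 SD, cut at about 25% in these data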;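 note: inhibitors block binding of the rhodamine activity-based probe so polarization drops; 0% = enzyme with DMSO and 100% = wells lacking pPAFAH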
RBBP9 inh = inhibitors of human serine hydrolase RBBP9; recombinant RBBP9, FP-Rh probe fluorescence polarization; inhibition, % at 7.94 µM; 0.2% of 220,000 active; AID 1515;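 active = inhibition above the campaign mean of all tested compounds plus 3 SD, cut at about 14% in these data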;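 note: plate controls were DMSO wells with RBBP9 for no effect and wells lacking RBBP9 protein for full effect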
Target sequence (O75884 whole entry, looked up): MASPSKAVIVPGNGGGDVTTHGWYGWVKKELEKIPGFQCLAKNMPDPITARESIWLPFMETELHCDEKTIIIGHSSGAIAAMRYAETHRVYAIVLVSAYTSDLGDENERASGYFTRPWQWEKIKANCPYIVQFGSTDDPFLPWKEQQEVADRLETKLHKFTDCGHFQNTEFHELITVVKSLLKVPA
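Test system: recombinant human RBBP9. Quantity: 2.5 µM RBBP9 dispensing solution, before mixing. Detection: FP readout at 525/598 nm. Reagent: Serine-hydrolase probe FP-Rh, 375 nM pre-mixing. Measure: % inhibition. Control set: DMSO-treated enzyme wells and wells lacking RBBP9. Buffer or medium: Tris-NaCl-Pluronic buffer, pH 8.0. Times: preincubation 30 min plus labeling 45 min at 25 °C.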
PAFAH2 FP inh = PAFAH2 (human) inhibition | Q99487 | recombinant PAFAH2, FP-rhodamine activity probe, fluorescence polarization | inhibition, % at 3.39 µM | 0.99% of 340,000 active | AID 492956;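 active = inhibition above the mean over all tested compounds plus 3 SD, cut at about 30% in these data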;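 note: inhibitors block probe labeling of enzyme so polarization drops; 0% = enzyme with DMSO and 100% = wells lacking PAFAH2 protein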
PAFAH1B3 FP inh = blocks human PAF acetylhydrolase 1B catalytic subunit 3; recombinant PAFAH1B3, FP-rhodamine probe, fluorescence polarization; inhibition, % at 3.39 µM; 0.28% of 340,000 active;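 active = inhibition above the screen-wide average of all tested compounds plus 3 SD, cut at about 25% in these data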;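 note: 0% = enzyme with DMSO only and 100% = wells lacking PAFAH1B3 protein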
Target sequence (Q15102 whole entry, looked up): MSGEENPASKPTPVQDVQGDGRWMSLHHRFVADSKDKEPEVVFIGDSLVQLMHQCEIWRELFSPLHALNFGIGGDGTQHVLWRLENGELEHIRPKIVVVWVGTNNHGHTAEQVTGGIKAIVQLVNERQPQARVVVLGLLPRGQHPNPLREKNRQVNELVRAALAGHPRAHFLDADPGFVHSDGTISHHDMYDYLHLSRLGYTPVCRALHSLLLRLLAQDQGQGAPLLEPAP
PAFAH1B2 FP inh = PAFAH1B2 (human) inhibition. P68402. recombinant PAFAH1B2, FP-rhodamine activity probe, fluorescence polarization. inhibition, % at 3.39 µM. 1.2% of 340,000 active. AID 492953;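 active = inhibition above the mean of all tested compounds plus 3 SD, cut at about 24% in these data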;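 note: 0% = enzyme with DMSO and 100% = wells lacking PAFAH1B2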
Starred values were filed as active, the others as inactive. Rows were chosen to be rich in hits. Some 2.7% of all compounds tested hit in one or more screens of this group.

For Cc1ccc2cc(CCNS(=O)(=O)c3ccc(Br)cc3)c(=O)[nH]c2c1C the results were pPAFAH inh 3.9, PAFAH2 FP inh 4.4, PAFAH1B3 FP inh -6.1 and PAFAH1B2 FP inh 29.9*.
Screening O=S(=O)(NC12CC3CC(CC(C3)C1)C2)c1ccc(F)cc1 returned pPAFAH inh 2.6, RBBP9 inh 2.7, PAFAH2 FP inh 0.2, PAFAH1B3 FP inh 6.2 and PAFAH1B2 FP inh 28.3*.
`CC1CCC2(CC1)NC(=O)N(CC(=O)Nc1ccc(F)cc1)C2=O` (stereo unspecified) gave pPAFAH inh 1.5, PAFAH2 FP inh 4.5, PAFAH1B3 FP inh -1.5 and PAFAH1B2 FP inh 5.4.
Cc1cccc(C2=NN(c3ccc(Br)cc3)[C@@H](C(=O)N3CCOC3=O)[C@@H]2c2ccc(F)cc2)c1 was read as pPAFAH inh 29.7*, RBBP9 inh -8.7, PAFAH2 FP inh -2.4, PAFAH1B3 FP inh 6.3 and PAFAH1B2 FP inh -7.4.
`O=C(O)CC/C(=C\c1ccc(N2CCOCC2)c([N+](=O)[O-])c1)c1nc2ccccc2s1` gave RBBP9 inh -1.3, PAFAH2 FP inh 1.7, PAFAH1B3 FP inh 0.2 and PAFAH1B2 FP inh 91.7*.
Screening O=C(O)CNC(=O)c1ccc(NS(=O)(=O)c2ccc3ccccc3c2)cc1 returned pPAFAH inh 7.9, PAFAH2 FP inh 0.3, PAFAH1B3 FP inh 8.4 and PAFAH1B2 FP inh 12.0.
O=C(OCc1cc2ccccc2[nH]c1=O)c1cccc([N+](=O)[O-])c1 was read as pPAFAH inh -1.6, RBBP9 inh -1.5, PAFAH2 FP inh -4.3, PAFAH1B3 FP inh -0.1 and PAFAH1B2 FP inh 4.1.
For O=C(NCCS(=O)(=O)N1CCN(c2ccc(F)cc2)CC1)c1ccco1 the results were pPAFAH inh 3.0, PAFAH2 FP inh -11.1, PAFAH1B3 FP inh 7.8 and PAFAH1B2 FP inh 2.0.
Screening Cc1cc(=O)[nH]c(Nc2cccc(F)c2)n1 returned pPAFAH inh -2.0, PAFAH2 FP inh -1.2, PAFAH1B3 FP inh 9.8 and PAFAH1B2 FP inh -2.8.
O=C(NNC(=S)Nc1cccc(C(F)(F)F)c1)c1ccc(Cl)cc1Cl was read as pPAFAH inh 24.8*, RBBP9 inh -5.7, PAFAH2 FP inh 4.3, PAFAH1B3 FP inh 12.6 and PAFAH1B2 FP inh 13.1.
Screening COc1cc(/C=N/N(c2ccccc2)c2ccccc2)ccc1O returned pPAFAH inh 26.5*, PAFAH2 FP inh -1.3, PAFAH1B3 FP inh 12.4 and PAFAH1B2 FP inh 6.0.
Screening O=S(=O)(c1ccc(Br)cc1)N1CCN(Cc2ccco2)CC1 returned pPAFAH inh -4.8, PAFAH2 FP inh 3.4, PAFAH1B3 FP inh 9.6 and PAFAH1B2 FP inh 25.9*.
Screening CCn1c(SCC(=O)N/N=C/C=C/c2ccco2)nnc1-c1ccccc1 returned pPAFAH inh 9.8, RBBP9 inh 0.0, PAFAH2 FP inh -1.6, PAFAH1B3 FP inh 0.2 and PAFAH1B2 FP inh 3.0.
S=C(Nc1ccccc1)N1CCOCCOCCN(C(=S)Nc2ccccc2)CCOCCOCC1 was read as pPAFAH inh 5.2, RBBP9 inh -4.1, PAFAH2 FP inh -2.1, PAFAH1B3 FP inh -3.8 and PAFAH1B2 FP inh -3.5.
`CCC1CCCCN1CCCNC(=O)C1CCN(S(=O)(=O)N2CCC3(CC2)OCCO3)CC1` (stereo unspecified) gave pPAFAH inh 4.2, PAFAH2 FP inh -3.5, PAFAH1B3 FP inh 2.4 and PAFAH1B2 FP inh 2.4.
CCC(NC(=O)c1cc(COc2cncc(Cl)c2)on1)c1ccc(C)cc1 (stereo unspecified) was read as pPAFAH inh 5.2, PAFAH2 FP inh -3.2, PAFAH1B3 FP inh 0.9 and PAFAH1B2 FP inh 27.9*.
Screening O=S(=O)(Nc1ccc2c(c1)OCCO2)c1ccc(F)c(F)c1 returned pPAFAH inh 7.8, PAFAH2 FP inh 2.2, PAFAH1B3 FP inh 7.1 and PAFAH1B2 FP inh 9.0.
N#Cc1c(Nc2cccc(F)c2)sc2c(O)cc(=O)[nH]c12 was read as pPAFAH inh 25.1* and RBBP9 inh -7.6.
O=C(O)c1[nH]c2ccc(Cl)cc2c1CC(=O)N1CCN(c2ccccc2)CC1 was read as pPAFAH inh 4.9, RBBP9 inh -2.8, PAFAH2 FP inh 7.5, PAFAH1B3 FP inh 5.7 and PAFAH1B2 FP inh 24.5*.
Screening N#C/C(=C\c1ccc(-c2cccc([N+](=O)[O-])c2)o1)C(=O)Nc1nc(-c2cccs2)cs1 returned pPAFAH inh 33.0*, RBBP9 inh -3.4, PAFAH2 FP inh -0.8, PAFAH1B3 FP inh 2.9 and PAFAH1B2 FP inh 5.0.

High-throughput results as filed in PubChem BioAssay.
